T cruzi growth-1: inhibitors of T. cruzi proliferation. hit rate 5.9% among 77,000. AID 624255. inhibition, % at 8.34 µM. T. cruzi beta-gal in NIH3T3, GalScreen luminescence, 90 h;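 active means mean inhibition above about 93%, with at least 55% of replicates each passing it, limit read from the data, passing the limit was not always enough; inconclusive means only one of those two conditions holds; inactive means neither condition holds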
GASC1 inh: blocks human GASC-1 (KDM4C) demethylase activity; Q9H3R0; GST-KDM4C 2-372, H3K9me3 peptide, LANCE TR-FRET; inhibition, % at 12.5 µM; hit rate 0.15% among 96,000; AID 720574;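 active means mean replicate inhibition above about 25%, with at least 55% of replicates also reaching it, limit read from the data, passing the limit was not always enough; inconclusive means only one of those two conditions met; inactive means neither condition met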
Target sequence (Q9H3R0 2-372 limits assumed): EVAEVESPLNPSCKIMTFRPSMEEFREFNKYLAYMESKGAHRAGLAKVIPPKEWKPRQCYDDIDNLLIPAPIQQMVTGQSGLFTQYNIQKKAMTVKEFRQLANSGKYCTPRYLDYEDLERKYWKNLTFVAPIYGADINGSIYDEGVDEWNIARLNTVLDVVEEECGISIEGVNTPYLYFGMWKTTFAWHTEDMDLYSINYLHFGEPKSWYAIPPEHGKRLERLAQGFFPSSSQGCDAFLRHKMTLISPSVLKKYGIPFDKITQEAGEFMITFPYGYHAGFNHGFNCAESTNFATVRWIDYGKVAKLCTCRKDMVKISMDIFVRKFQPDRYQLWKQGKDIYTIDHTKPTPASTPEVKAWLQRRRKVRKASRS
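System: N-terminal GST-fused human GASC-1 (KDM4C) fragment, residues 2-372 / Amount: 10 nM GST-KDM4C in enzyme reaction / Also added: H3K9me3 peptide with Fe(II)/2OG / Times: 30 min demethylation and 1 h detection at room temperature / Signal: LANCE TR-FRET / Read-out basis: Fall in 671/618 emission ratio as inhibition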
IDH1 mut inh: IDH1 R132H (human) inhibition | O75874 | IDH1 R132H reductase, diaphorase/resazurin fluorescence, 60 min | inhibition, % at 10 µM | hit rate 0.18% among 70,000 | AID 624101; in the data active means inhibition above about 34%; inconclusive means no clear call, values can overlap the other calls; inactive means below about 11%
Target sequence (O75874 whole entry R132H): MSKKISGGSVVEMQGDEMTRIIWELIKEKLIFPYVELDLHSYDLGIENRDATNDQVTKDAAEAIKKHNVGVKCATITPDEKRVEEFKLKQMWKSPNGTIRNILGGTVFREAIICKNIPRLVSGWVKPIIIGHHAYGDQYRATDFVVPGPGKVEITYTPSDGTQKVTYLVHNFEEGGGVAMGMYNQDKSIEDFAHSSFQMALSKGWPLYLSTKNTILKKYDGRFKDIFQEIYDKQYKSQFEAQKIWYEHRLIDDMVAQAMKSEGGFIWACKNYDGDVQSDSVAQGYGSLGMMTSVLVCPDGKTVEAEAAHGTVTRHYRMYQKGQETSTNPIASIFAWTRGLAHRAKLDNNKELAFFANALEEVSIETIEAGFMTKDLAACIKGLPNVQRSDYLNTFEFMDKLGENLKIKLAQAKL
T cruzi growth-2: inhibitors of T. cruzi proliferation | shares compounds with T cruzi growth-1 | T. cruzi beta-gal in NIH3T3, GalScreen luminescence, 90 h | inhibition, % at 8.35 µM | hit rate 72% among 5,600 | AID 651739;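 active means mean replicate inhibition above about 95% and at least 55% of replicates individually reaching it, limit read from the data; inconclusive means only one of the two criteria is met; inactive means neither criterion is met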
T cruzi growth-3: blocks T. cruzi growth in NIH3T3 host cells; inhibition, % at 2.09 µM; shares compounds with T cruzi growth-1; T. cruzi beta-gal in NIH3T3, GalScreen luminescence, 90 h; hit rate 21% among 5,600; AID 651740;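 active means mean inhibition above about 95%, with at least 55% of replicates also reaching it, limit read from the data; inconclusive means meets just one of the two conditions; inactive means meets neither condition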
3T3 cytotox: cytotoxicity in mouse NIH/3T3 fibroblasts; shares compounds with T cruzi growth-1; NIH/3T3 viability, CellTiter-Glo ATP luminescence, 90 h; cytotoxicity (signal decrease), % at 8.35 µM; hit rate 14% among 5,600; AID 651742;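 active means mean signal decrease across replicates above about 35% based on untreated-well scatter, with enough replicates individually passing, limit read from the data; inconclusive means no rule stated though some were filed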
NIH3T3 tox 2: kills mouse NIH/3T3 fibroblasts; shares compounds with T cruzi growth-1; NIH/3T3 viability, CellTiter-Glo ATP luminescence, 90 h; inhibition, % at 24.9 µM; hit rate 56% among 5,600;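 active means mean loss of cell viability signal at or above a set limit, and enough replicates individually reaching it; inconclusive means meets only the mean limit or only the replicate share; inactive means meets neither condition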
A number is an active result; i = inactive; ? = inconclusive; nt = no result given; + = active, no number; ! = not confirmed by another sample. This excerpt belongs to a sample that is enriched for hits.

SMILES | T cruzi growth-1 | GASC1 inh | IDH1 mut inh | T cruzi growth-2 | T cruzi growth-3 | 3T3 cytotox | NIH3T3 tox 2
CCN1[C@@H]2c3ccc(-c4ccccc4OC)c(=O)n3C[C@@H]2[C@@H](CO)[C@@H]1C(=O)NCc1ccccc1 | i | i | nt | nt | nt | nt | nt
COc1ccc(CN(C)C[C@H]2OCCCC[C@H](C)Oc3ccc(NS(=O)(=O)c4ccc(Cl)cc4)cc3C(=O)N([C@@H](C)CO)C[C@@H]2C)cc1 | ? | i | i | 101.3 | i | i | 104.2
O=C(C1CCC1)N1CCCCN2[C@H](CO)[C@H](c3ccc(C#CC4(O)CCCC4)cc3)[C@@H]2C1 | ? | i | nt | 99 | i | i | 39
CN1C(=O)c2cc(NC(=O)c3ccc(C(F)(F)F)cc3)ccc2OC[C@@H]2O[C@@H](CC(=O)NC3Cc4ccccc4C3)CC[C@@H]21 | i | nt | nt | nt | nt | nt | nt
CC(C)Cc1cnc(CCC(N)=O)c(=O)[nH]1 | nt | nt | i | nt | nt | nt | nt
C[C@H](CO)N1C[C@H](C)[C@@H](CN(C)S(=O)(=O)c2cccs2)Oc2ccc(NC(=O)Nc3ccc(C(F)(F)F)cc3)cc2C1=O | i | i | i | nt | nt | nt | nt
CC1(C(=O)c2ccccc2)C2c3c(ccc4ccccc34)OC(=O)C21C(=O)c1ccco1 (centres undefined) | nt | nt | i | nt | nt | nt | nt
C[C@H]1[C@H]2OC3=C(C(=O)OC3(C)O)C(=O)[C@]1(C)[C@H]1CCCC[C@]1(O)[C@H]2O (some centres undefined) | nt | nt | i | nt | nt | nt | nt
COc1ccc(S(=O)(=O)Nc2ccc3c(c2)C(=O)N([C@@H](C)CO)C[C@@H](C)[C@@H](CN(C)S(=O)(=O)c2ccc(OC)cc2)OCCCC[C@@H](C)O3)cc1 | 100 | i | i | 107 | 102 | i | i
C[C@H](CO)N1C[C@H](C)[C@H](CN(C)C(=O)Nc2ccc(C(F)(F)F)cc2)OCCCC[C@H](C)Oc2ccc(NC(=O)Nc3ccc4c(c3)OCO4)cc2C1=O | 111 | i | i | 100 | 109 | i | i
Cc1ccc(C)c(NC(=O)CSc2nnc(-c3ccc(N)cc3)n2C)c1 | nt | nt | i | nt | nt | nt | nt
C[C@@H]1CN([C@H](C)CO)C(=O)c2cccc(NC(=O)C3CC3)c2O[C@H]1CN(C)Cc1ccc2c(c1)OCO2 | i | i | nt | nt | nt | nt | nt
C[C@H](CO)N1C[C@H](C)[C@H](CN(C)C(=O)Cc2cccnc2)Oc2ncc(-c3ccccc3)cc2C1=O | i | i | nt | nt | nt | nt | nt
O=C(Nc1ccccc1)N1CCCCN2[C@H](C1)[C@H](c1ccc(C3=CCCCC3)cc1)[C@@H]2CO | 110.2 | i | nt | 108.9 | i | i | 79.2
Cc1ccc(-c2ccc3c(c2)O[C@@H](CN(C)Cc2ccccc2)[C@@H](C)CN([C@H](C)CO)S3(=O)=O)cc1 | 114.5 | i | i | i | 102.7 | i | 102.8
C[C@H](CO)N1C[C@H](C)[C@@H](CN(C)Cc2ccncc2)Oc2cc(-c3ccncc3)ccc2S1(=O)=O | i | i | nt | nt | nt | nt | nt
Cc1ccc(NC(=O)C(C)Sc2nccc(C)n2)cc1 (centres undefined) | nt | nt | i | nt | nt | nt | nt
Cc1ccc(S(=O)(=O)N(C)C[C@@H]2OCCCC[C@@H](C)Oc3ccc(NC(=O)c4ccccc4)cc3C(=O)N([C@H](C)CO)C[C@@H]2C)cc1 | i | i | nt | nt | nt | nt | nt
COc1ccc(NC(=O)Nc2ccc3c(c2)C(=O)N([C@H](C)CO)C[C@H](C)[C@H](CN(C)S(=O)(=O)c2ccc(OC)cc2)OCCCC[C@H](C)O3)cc1 | ? | i | nt | 104.0 | i | i | i
CNC[C@@H]1OCCCC[C@@H](C)Oc2ccc(NC(=O)CCCN(C)C)cc2C(=O)N([C@H](C)CO)C[C@@H]1C | i | i | nt | nt | nt | nt | nt
C[C@@H]1CN([C@H](C)CO)C(=O)Cc2cc(N(C)C)ccc2O[C@@H]1CN(C)Cc1ccc(C(F)(F)F)cc1 | i | i | i | nt | nt | nt | nt
C[C@H]1CN([C@@H](C)CO)C(=O)c2cc(NC(=O)Nc3ccc4c(c3)OCO4)ccc2O[C@H]1CN(C)Cc1ccc(Oc2ccccc2)cc1 | 117 | i | i | 109 | i | i | 41
C[C@H](CO)N1C[C@H](C)[C@@H](CN(C)Cc2cccnc2)Oc2cc(C3=CCCCC3)ccc2S1(=O)=O | nt | i | nt | nt | nt | nt | nt
Cc1noc(C)c1S(=O)(=O)N(C)C[C@@H]1OCCCC[C@@H](C)Oc2ccc(NS(=O)(=O)c3ccc(Cl)cc3)cc2C(=O)N([C@H](C)CO)C[C@H]1C | 103 | i | i | 105 | i | i | i
COc1ccc(C#Cc2ccc([C@@H]3[C@@H](CO)N4CCCCN(Cc5ccncc5)C[C@H]34)cc2)cc1 | ? | i | nt | 100 | ? | 89 | 105
SMILES | T cruzi growth-1 | GASC1 inh | IDH1 mut inh | T cruzi growth-2 | T cruzi growth-3 | 3T3 cytotox | NIH3T3 tox 2
C[C@@H]1CN([C@H](C)CO)C(=O)c2cc(NC(=O)Nc3ccc4c(c3)OCO4)ccc2O[C@@H](C)CCCCO[C@@H]1CN(C)Cc1ccc(C(F)(F)F)cc1 | i | i | nt | nt | nt | nt | nt
CCOc1ccc(NC(=O)Cn2cc([N+](=O)[O-])cn2)cc1 | nt | nt | i | nt | nt | nt | nt
CCCNC(=O)N(C)C[C@H]1Oc2ncc(C#Cc3ccccc3F)cc2C(=O)N([C@H](C)CO)C[C@H]1C | i | i | i | nt | nt | nt | nt
O=C(C[C@@H]1CC[C@H]2[C@@H](COC[C@H](O)CN2S(=O)(=O)c2ccccc2)O1)Nc1ccc(-c2ccccc2)cc1 | i | i | nt | nt | nt | nt | nt
C[C@@H]1CN([C@@H](C)CO)C(=O)c2cc(NC(=O)CCCN(C)C)ccc2O[C@H]1CN(C)S(C)(=O)=O | i | i | nt | nt | nt | nt | nt
O=C(COc1ccccc1[N+](=O)[O-])Nc1ccc(O)c(-c2nc3ccccc3s2)c1 | nt | nt | i | nt | nt | nt | nt
CS(=O)(=O)N(CC(=O)Nc1c(F)cccc1F)c1ccc(Br)cc1 | nt | nt | i | nt | nt | nt | nt
CC(/C=C/C(=O)NO)=C\c1cccc(OC[C@@H]2[C@H]3C[C@H]4c5[nH]c6ccccc6c5CCN4C[C@@H]3CC[C@@H]2O)c1 | nt | nt | i | nt | nt | nt | nt
O=C(C[C@@H]1C[C@H]2c3cc(NC(=O)NC4CCCC4)ccc3O[C@H]2[C@H](CO)O1)NCc1ccc(-c2ccccc2)cc1 | 100.4 | i | i | 104.8 | ? | i | 51.4
C[C@@H]1CN([C@@H](C)CO)C(=O)c2cc(C#CCN(C)C)cnc2O[C@H]1CN(C)S(=O)(=O)c1ccccc1 | 97 | i | i | 102 | i | i | i
C[C@@H]1CCCCO[C@@H](CN(C)Cc2ccc(C(F)(F)F)cc2)[C@H](C)CN([C@H](C)CO)C(=O)c2cc(NC(=O)Nc3ccc(F)cc3)ccc2O1 | 110 | i | nt | i | 108 | i | 57
C[C@H]1CN([C@@H](C)CO)C(=O)c2cc(C#Cc3ccccc3)cnc2O[C@@H]1CN(C)S(=O)(=O)c1ccccc1F | ? | nt | i | 108 | i | 37 | 36
C[C@@H]1CCCCO[C@H](CN(C)Cc2ccc(C(=O)O)cc2)[C@@H](C)CN([C@H](C)CO)C(=O)c2cc(NC(=O)Nc3cccc4ccccc34)ccc2O1 | i | i | i | nt | nt | nt | nt

Screening data: PubChem, Broad Institute
